Results published in publication PMC4361903 (Blood, 2010).
Where no end group is shown, it is not given here. [ ]: non-standard residue; d: D form. pY = N[C@@H](Cc1ccc(OP(=O)(O)O)cc1)C(=O)O

How the values were obtained:
Syk (platelet) = Syk (platelet) (UniProt P43405); assay: biotinylated peptide pull-down, Syk blot; details: reference: pY7 31-mer peptide; sites T9
[1] = target: dually phosphorylated peptide based on the human FcRγ-chain ITAM, biotinylated (human) (UniProt P30273); assay: SPR
GPVI = details: cross-linking of GPVI; ref [8],[9]; cited from earlier work
[2] = system: GPVI and FcRγ-chain with mutated C-terminal ITAM tyrosine; assay type: cell-based; details: 10 μg/ml collagen, 6 hrs, 37°C; three separate experiments
Outline: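 DT40 chicken B-cells (RPMI, 10% FBS, 1% chicken serum, 50μM β-mercaptoethanol) electroporated (350V, 500μF) with 2μg/ml each of GPVI and Myc-tagged FcRγ construct, 20μg NFAT-luciferase reporter and 2μg pEF6-lacZ. Live cells counted by trypan blue 20 h post-transfection. Luciferase normalised to β-galactosidase (triplicate readings), expressed as % wild-type response. Surface expression checked by anti-Myc flow cytometry.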

Syk C-SH2 domain = Syk C-SH2 domain (Homo sapiens, UniProt P43405); assay: Surface plasmon resonance, binding of Syk C-SH2 to immobilised peptide; details: SPR, 25°C, pH 7.4, SH2 domain 0-80μM
Syk N-SH2 domain = Syk N-SH2 domain (Homo sapiens, UniProt P43405); assay: Surface plasmon resonance, binding of Syk N-SH2 to immobilised peptide; details: SPR, 25°C, pH 7.4, SH2 domain 0-80μM
[3] = target: tandem SH2 domains of Syk (Homo sapiens, UniProt P43405); assay: Surface plasmon resonance, binding of Syk tandem SH2 to immobilised peptide; details: SPR, 25°C, pH 7.4, SH2 domains 0-80μM
[4] = system: single C-terminal SH2 domain of Syk; assay: Tryptophan fluorescence titration, Syk C-terminal SH2; assay type: binding; details: same concentration range as tandem SH2 titration; pH 7.5
[5] = target: Syk tandem SH2 domains (GST fusion protein); assay: other fluorescence titration
CLEC-2 = details: cross-linking of CLEC-2; ref [4],[6]; cited from earlier work

Chain of dually phosphorylated peptide based on the human FcRγ-chain ITAM, biotinylated (human) (P30273 54-82): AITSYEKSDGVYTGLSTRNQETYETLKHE

## CLEC-2 cytoplasmic tail, 1-31 (from UniProt Q9P126) pY7 pT9 31-mer peptide
Syk (platelet)
  binding against the reference: same

## Syk C-terminal SH2 domain (GST fusion protein) (domain or fragment)
[1]
  Kd: 1.7 µM

## Syk N-terminal SH2 domain (GST fusion protein) (domain or fragment)
[1]
  Kd: 19.7 µM

## Syk tandem SH2 domains (GST fusion protein) (domain or fragment)
[1]
  Kd: 0.02 µM

## collagen
GPVI
  phosphorylation of FcRγ-chain ITAM tyrosines: Src kinase-dependent phosphorylation of two conserved tyrosines
[2]
  NFAT activation by collagen, C-terminal ITAM tyrosine mutant: abolished

## non-phosphorylated CLEC-2 peptide: corresponding nonphosphorylated 13 amino acid peptide (MQDEDGYITLNIK; also: biotin, end not given here)
Syk C-SH2 domain
  detectable binding, C-SH2: No detectable binding
Syk N-SH2 domain
  detectable binding, N-SH2: No detectable binding
[3]
  detectable binding, tandem SH2: No detectable binding

## tyrosine phosphorylated CLEC-2 peptide: phosphorylated peptide based on the first 13 amino acids of the CLEC-2 tail, which includes the conserved MQDEDGYxxL sequence (MQDEDG[pY]ITLNIK; also: biotin, end not given here)
[4]
  binding to single C-terminal SH2 domain, tryptophan fluorescence: unable to detect binding

B1: tyrosine-phosphorylated peptide based on the first 13 amino acids of the CLEC-2 cytosolic tail, biotinylated (peptide)
peptide: MQDEDG[pY]ITLNIK
modifications: also: biotinylated, end not given here
[5]
  Kd: 5.7 µM

B2: podoplanin: transmembrane protein podoplanin (protein, UniProt Q86YL7 23-162, looked up)
Podoplanin: ASTGQPEDDTETTGLEGGVAMPGAEDDVVTPGTSEDRYKSGLTTLVATSVNSVTGIRIEDLPTSESTVHAQEQSPSATASNVATSHSTEKVDGDTQTTVEKDGLSTVTLVGIIVGVLLAIGFIGAIIVVVMRKMSGRYSP
CLEC-2
  platelet aggregation and secretion: powerful platelet aggregation and secretion
